Source: PubChem (Broad Institute)
Rows were chosen to be rich in hits. Some 3.6% of all compounds tested hit in one or more screens of this group.
HIF act: HIF pathway transcriptional activators, primary screen, cell-based, U2OS HRE-luciferase, luminescence. U2OS HRE-luciferase reporter; normalized: DMSO 0%, desferrioxamine 100%. activation, % at 7.5 µM (by protocol). hit rate 0.32% among 300,000. AID 1910, 2009;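 active means mean activation of at least 10% of the iron chelator positive control signal, with at least half of replicates also reaching 10%; inconclusive means mean and replicate majority disagree about reaching 10%; inactive means mean and most replicates under 10%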
Beta apoptosis: inhibitors of cytokine-induced beta cell apoptosis, primary screen, luminescence; INS-1E cytokine-induced death, ATP luminescence, 48 h; percent of positive-control rescue, neutral wells zero; protection from apoptosis, % (concentration not given with the values); hit rate 0.8% among 300,000;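 active means Every replicate reaches about 75%, or at least half do and their mean reaches it too, limit read from the data; inconclusive means At least half of replicates reach the limit but their mean does not; inactive means Under half of replicates reach the limit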;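 further: higher means more ATP so stronger rescue from cytokine killing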
SKKanGAS inh: S. pyogenes SKKanGAS growth inhibitors in kanamycin, primary screen, streptokinase expression inhibitor project, SKKanGAS strain, BacTiter-Glo luminescence | hit rate 1.3% among 300,000 | 6 h | inhibition, % at 7.5 µM;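 active means mean replicate score, as percent of positive control median, at least 50; inconclusive means mean below 50 but one replicate at or above 50; inactive means mean and every replicate below 50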;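 further: strain carries kanamycin resistance gene driven by streptokinase promoter and grows in 40 µg/ml kanamycin; loss of luminescence reflects streptokinase promoter inhibition or plain growth inhibition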
CSC inhib: cancer stem cell viability inhibitors, primary screen, luminescence | cancer stem cell-like cells viability | inhibition, % at 7.5 µM | hit rate 1.1% among 300,000 | AID 2717, 2010; in the data active means inhibition above about 75%; inconclusive means no clear call, values can overlap the other calls; tested in HMLE shEcad cells
PfHsp90 set2: growth inhibition of PfHsp90-expressing yeast, primary screen, antimalarial PfHsp90 inhibitor project, S. cerevisiae, BacTiter-Glo luminescence, single point, set 2; hit rate 0.32% among 310,000; inhibition, % at 9.4 µM; BacTiter-Glo ATP, 48 h; yeast lacking PDR1 and PDR3 efflux regulators;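 active means every replicate shows inhibition above about 80%, whatever the replicate mean, limit read from the data; inconclusive means mean inhibition reaches the set limit but some replicate falls short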
T cruzi repl: inhibitors of intracellular T. cruzi growth, primary screen, luminescence, NIH3T3 host cells. hit rate 1.4% among 300,000. T. cruzi beta-gal in NIH3T3, 90 h. inhibition, % (no concentration beside the values);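 active means mean inhibition across valid replicates above about 55%, limit read from the data; inconclusive means mean below that limit but half or more replicates reach it; inactive means mean below it, under half of replicates reach it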;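 further: signal also drops with host cell toxicity which is not excluded here; higher percent means less beta-gal luminescence so fewer parasites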
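System: Mouse NIH/3T3 fibroblasts infected with β-gal-expressing T. cruzi Tulahuen C4 | Quantity: NIH/3T3 cells, 5,000 per well | Reagent: 5000 reporter trypomastigotes per well | Dosing: Compound pinned at 50 nL/well, DMSO | Schedule: 3 h host attachment, then at least 90 h co-culture | Detection: GalScreen luminescence, 60 min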
Of the large screens only hits and unclear results are named; the others gave an inactive call.

COc1ccc(/C=C/C(=O)OC2CCCCC2CN(C)C)cc1 (stereo not drawn)	none
CCOC(=O)c1sc(N2C(=O)C(O)=C(C(=O)c3ccco3)C2c2cccc([N+](=O)[O-])c2)nc1C (stereo not drawn)	SKKanGAS inh 65.5
OC(COc1ccc(F)cc1Cl)CN1CCC(Cc2ccccc2)CC1 (stereo not drawn)	T cruzi repl 62.8
CCCCOC(=O)c1ccc(NC(=O)C(=O)NCc2cccnc2)cc1	HIF act 25 (no result: Beta apoptosis)
O=[N+]([O-])c1ccc(Sc2cccc3cccnc23)c([N+](=O)[O-])c1	Beta apoptosis 80 (no result: SKKanGAS inh)
COc1ccc(N=C2SCC(c3ccc([N+](=O)[O-])cc3)=NN2CCO)cc1	none
Cc1cc(C)n(-c2nc(NCCN(C)C)c3c4c(sc3n2)COC(C)(C)C4)n1	none (no result: PfHsp90 set2)
COc1cc(/C=N/Nc2nc3ccccc3o2)cc(OC)c1O	none
Cc1cccc(-c2noc(CCCC(=O)NC3CCCC3)n2)c1	none
Cc1ccc(O)c(O)c1	none (no result: PfHsp90 set2)
Cc1cccc(/C=N\NC(=O)c2ccc(Cl)cc2)c1O	HIF act 41.6, Beta apoptosis 95.6, SKKanGAS inh 93.3, T cruzi repl 64.1
O=C(Nc1ccc(S(=O)(=O)N2CCc3ccccc32)cc1)c1ccc2c(c1)OCO2	T cruzi repl 57 (no result: Beta apoptosis)
Cc1cccc2c(=O)cc(C(F)(F)F)[nH]c12	none
Cc1ccc(C)c(NC(=O)CSc2nc(N)c(NC(=O)c3cccs3)c(=O)[nH]2)c1	none (no result: HIF act, Beta apoptosis, SKKanGAS inh, CSC inhib, T cruzi repl)
Cc1ccc([N+](=O)[O-])cc1N(CC(=O)Nc1ccc(S(=O)(=O)Nc2cccc(C(F)(F)F)c2)cc1)S(C)(=O)=O	Beta apoptosis 99.4, SKKanGAS inh inconclusive, CSC inhib 100.2, T cruzi repl 61.2
NS(=O)(=O)c1ccc(NC(=O)C(=O)NCCC(=O)O)cc1	none
CCOC(=O)c1c(NC(=O)CN2C(=O)NC3(CCC(C)CC3)C2=O)sc(C)c1-c1ccc(C)cc1 (stereo not drawn)	HIF act 39
C/C(=N/NC(=O)C(O)(c1ccccc1)c1ccccc1)c1ccc([N+](=O)[O-])o1	T cruzi repl 75.0
COc1ccc(/C=N/NC(=O)c2cc(-c3ccccc3)nc3ccccc23)c(C(=O)O)c1OC	none
CNC(=O)c1ccsc1NC(=O)c1ccc(S(=O)(=O)N2CCCc3ccccc32)cc1	T cruzi repl 57
CCN(CC)CCOC(=O)c1ccc(NC(=S)NC(=O)/C=C/c2ccco2)cc1	none (no result: PfHsp90 set2)
COc1cccc(-c2nc3ccc(C(=O)NC(C)Cc4cccnc4)cc3o2)c1 (stereo not drawn)	none
Cc1nc2ccc(NC(=O)c3ccc([N+](=O)[O-])cc3)cc2[nH]1	none
Cc1cc(NC(=O)NC(=O)c2ccccc2NC(=O)C(C)N)ccc1Oc1ncc(Br)cn1 (stereo not drawn)	none (no result: HIF act, Beta apoptosis, SKKanGAS inh, CSC inhib, T cruzi repl)
COc1ccc(-c2cc(C(=O)N3CCN(c4ccccc4F)CC3)c3ccccc3n2)c(OC)c1	PfHsp90 set2 104
ClC1(Cl)CC1Cn1cnc2ccccc21 (stereo not drawn)	none
O=C(Nc1ccc(S(=O)(=O)NC2=NCCCCC2)cc1)c1ccc(Cl)c([N+](=O)[O-])c1	none (no result: HIF act, SKKanGAS inh, T cruzi repl)
Cc1[nH]n(-c2nc(-c3ccc(Cl)cc3)cs2)c(=O)c1N=Nc1ccc(O)cc1	SKKanGAS inh 60.8, T cruzi repl inconclusive
CCOC(=O)C1=C(CC)Nc2ccccc2N=C1NC(=O)Nc1ccc(Cl)c(Cl)c1	SKKanGAS inh 93.2, PfHsp90 set2 103.7, T cruzi repl 60.9
C/C(=N\NC(=O)c1ccc(CN2CCc3ccccc3C2)cc1)c1ccccc1O	T cruzi repl 64
CCCOc1ccc(Br)cc1CSC(=N)N	Beta apoptosis 98.9
Cc1ccc(C)c(S(=O)(=O)N2CCN(CC(=O)NC(=O)NCc3ccccc3)CC2)c1	T cruzi repl 56
NC(=S)N/N=C/c1ccc(-c2ccc(Cl)c(Cl)c2)o1	T cruzi repl 59.6
NC(=O)CCCn1c(C(=O)c2cc(Cl)c(N)c(Cl)c2)c2ccc([N+](=O)[O-])cc2[n+]1[O-]	SKKanGAS inh 68.9
CCOC(=O)c1nn(-c2ccccc2Cl)c(=O)cc1OCC(=O)Nc1cccc(OC)c1	SKKanGAS inh 53
CCOc1ccc(CCN2C(=S)N([C@@H](CC(C)C)CN3CCCC3CN3C(=S)NC[C@@H]3Cc3ccc(O)cc3)C[C@@H]2CC(C)C)cc1 (stereo partly drawn)	none (no result: HIF act, Beta apoptosis, SKKanGAS inh, CSC inhib, T cruzi repl)
CCN(CC)c1ccc(N=Cc2ccccc2[N+](=O)[O-])cc1	Beta apoptosis 99.5, T cruzi repl 74.3
O=C(/C=C/c1cccc(F)c1)NC1CCN(Cc2ccccc2)CC1	T cruzi repl 55
Cc1ccnc(NC(=S)N2CCN(c3cccc(C(F)(F)F)c3)CC2)c1	SKKanGAS inh 68
CCOc1ccc(-n2c(-c3ccc(OC)cc3)c[n+]3c2CCCCC3)cc1	Beta apoptosis 96.6
COc1ccc(C(=O)c2nccc3cc(OC)c(OC)cc23)cc1OC	none (no result: HIF act, SKKanGAS inh, T cruzi repl)
Nc1ccc2c(c1)C(=O)C(=O)c1ccccc1-2	Beta apoptosis 107, SKKanGAS inh 86
Cc1cc(O)c(Oc2cc(C)cc(O)c2O)c(O)c1	CSC inhib 80
Cc1cc(C)n(-c2nc3sc4c(c3c(=O)[nH]2)CCCC4)n1	SKKanGAS inh 93 (no result: CSC inhib, PfHsp90 set2)
NC(=S)N=Nc1c(O)n(Cc2ccccc2)c2ccccc12	none
CC(=O)c1ccc(S(=O)(=O)N2CCN(CC(=O)Nc3ccccc3C(=O)NC3CC3)CC2)cc1	none (no result: HIF act, SKKanGAS inh, CSC inhib, PfHsp90 set2, T cruzi repl)
O=C(O)C1CC=C(Cl)CC1C(=O)NC1CCCCC1 (stereo not drawn)	none (no result: PfHsp90 set2)
Cc1ccc(S(=O)(=O)N2CCC(C(=O)Nc3ccc(S(=O)(=O)N4CCCC4)cc3)CC2)cc1C	T cruzi repl 74.4
O=C(Cc1ccc(F)cc1)Nc1ccc(Cl)cn1	none
OCCC1CN(Cc2ccccc2-c2ccco2)CCN1C1CCCC1 (stereo not drawn)	none
COc1ccc(-c2cc3ccccc3n2CC(O)CN2CCCCC2)cc1 (stereo not drawn)	none
COc1ccc(Cc2noc(CN3CCN(C4CCc5ccccc5C4)CC3)n2)cc1OC (stereo not drawn)	T cruzi repl 57.2 (no result: Beta apoptosis)
CN(c1ccccc1)S(=O)(=O)c1ccc(NC(=O)c2ccccc2)cc1	none
C=CCn1nc([N+](=O)[O-])nc1Sc1cccc2cccnc12	Beta apoptosis 95
CC(=O)Nc1ccc2nc(NC(=O)c3cccs3)sc2c1	none
CC(C)c1ccccc1OCC(=O)Nc1cc(S(=O)(=O)N2CCOCC2)ccc1N1CCCC1	none
